Active and inactive are the calls of the source. The rule behind the calls is not given here.
Key:
J774 [1] = assay: Inhibition of PI3K/Akt in mouse J774 cells assessed as reduction in LPS-induced Akt phosphorylation at Ser473 after 4 hrs by Western blot analysis; type: cell-based
How it was run: (§1)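 J774 macrophages were exposed to LPS (10 ng/mL) for 4 h with increasing compound concentrations, then lysed on ice in Tris/EDTA/Triton buffer with protease and phosphatase inhibitors. Lysate protein (20 μg) was Western blotted with an antibody against Akt phospho-S473. Chemiluminescence was quantified; mean + SEM, n = 4.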

J774 [2] = assay: Antiinflammatory activity in mouse J774 cells assessed as reduction in LPS-induced nitric oxide production after 24 hrs by Griess assay; type: functional, cell-based; conditions: for IC50: J774, 24 h
How it was run: (§2)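 Confluent J774 macrophages (72 h growth, DMEM/10% FBS) were treated with LPS 10 ng/mL plus increasing compound concentrations for 24 h. NO production was followed as nitrite accumulated in the medium, measured by Griess test. The half-maximal inhibitory concentration was derived from the concentration series; n = 4.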

J774 [3] = assay: Antiinflammatory activity in mouse J774 cells assessed as reduction in LPS-induced IL6 expression after 24 hrs by ELISA; type: functional, cell-based; conditions: for IC50: J774, 24 h
How it was run: (§3)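 J774 macrophages were grown 72 h to confluence in DMEM with 10% heat-inactivated FBS. Cells were stimulated with LPS (10 ng/mL) with increasing compound concentrations for 24 h. IL6 or MCP1 in the collected medium was measured by ELISA. Concentration giving 50% inhibition was taken from the concentration series; mean + SEM, n = 4.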

J774 [4] = assay: Antiinflammatory activity in mouse J774 cells assessed as reduction in LPS-induced MCP1 expression after 24 hrs by ELISA; type: functional, cell-based; conditions: for IC50: J774, 24 h; how it was run: as §3
J774 [5] = assay: Inhibition of PI3K/Akt in mouse J774 cells assessed as reduction in LPS-induced Akt phosphorylation at Ser473 at 30 uM after 4 hrs by Western blot analysis; type: cell-based; how it was run: as §1
J774 [6] = assay: Antiinflammatory activity in mouse J774 cells assessed as reduction in LPS-induced nitric oxide production at 30 uM after 24 hrs by Griess assay; type: functional, cell-based; how it was run: as §2
J774 [7] = assay: Antiinflammatory activity in mouse J774 cells assessed as reduction in LPS-induced IL6 expression at 30 uM after 24 hrs by ELISA; type: functional, cell-based; how it was run: as §3
J774 [8] = assay: Antiinflammatory activity in mouse J774 cells assessed as reduction in LPS-induced MCP1 expression at 30 uM after 24 hrs by ELISA; type: functional, cell-based; how it was run: as §3
J774 [9] = assay: Inhibition of PI3K/Akt in mouse J774 cells assessed as reduction in LPS-induced Akt phosphorylation at Ser473 at 100 uM after 4 hrs by Western blot analysis; type: cell-based; how it was run: as §1
Mus musculus [10] = assay: Antiinflammatory activity in carrageenan induced C57BL/6 mouse model of inflammation assessed as reduction in paw edema at 2 mg/kg, ip pretreated for 1 to 2 hrs followed by carrageenan challenge measured after 3 to 6 hrs by plethysmometer; type: functional, organism-based
How it was run: (§4)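 Mice got compound i.p. in 10% DMSO in PBS (pH 7.4) before carrageenan. Under i.p. medetomidine (0.5 mg/kg) plus ketamine (75 mg/kg), one hindpaw received 50 μL intradermal 1.5% w/v λ-carrageenan in saline, and the contralateral paw got saline. Paw volume was measured by plethysmometer before and 3 and 6 h after. Edema = carrageenan-paw minus saline-paw volume change; n = 6–7/group.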

Mus musculus [11] = assay: Antiinflammatory activity in carrageenan induced C57BL/6 mouse model of inflammation assessed as reduction in IL6 expression in hind paw at 2 mg/kg, ip pretreated for 1 to 2 hrs followed by carrageenan challenge measured after 6 hrs by ELISA; type: functional, organism-based
How it was run: (§5)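 Compound was given i.p. in 10% DMSO/PBS (pH 7.4) before intradermal 1.5% w/v λ-carrageenan (50 μL) into one hindpaw under anesthesia; the contralateral paw got saline. At 6 h, paw tissue was collected into 50 mM Tris pH 7.4, 150 mM NaCl with protease/phosphatase inhibitors, minced and centrifuged (10000g, 10 min). Supernatant cytokine was read by ELISA; n = 6–7/group.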

Mus musculus [12] = assay: Antiinflammatory activity in carrageenan induced C57BL/6 mouse model of inflammation assessed as reduction in MCP1 expression in hind paw at 2 mg/kg, ip pretreated for 1 to 2 hrs followed by carrageenan challenge measured after 6 hrs by ELISA; type: functional, organism-based; how it was run: as §5
J774 [13] = assay: Inhibition of PI3K/Akt in mouse J774 cells assessed as reduction in LPS-induced Akt phosphorylation at Ser473 at 10 uM after 4 hrs by Western blot analysis; type: cell-based; how it was run: as §1
Mus musculus [14] = assay: Antiinflammatory activity in carrageenan induced C57BL/6 mouse model of inflammation assessed as reduction in paw edema at 15 mg/kg, ip pretreated for 1 to 2 hrs followed by carrageenan challenge measured after 3 to 6 hrs by plethysmometer; type: functional, organism-based; how it was run: as §4
Mus musculus [15] = assay: Antiinflammatory activity in carrageenan induced C57BL/6 mouse model of inflammation assessed as reduction in IL6 expression in hind paw at 15 mg/kg, ip pretreated for 1 to 2 hrs followed by carrageenan challenge measured after 6 hrs by ELISA; type: functional, organism-based; how it was run: as §5
Mus musculus [16] = assay: Antiinflammatory activity in carrageenan induced C57BL/6 mouse model of inflammation assessed as reduction in MCP1 expression in hind paw at 15 mg/kg, ip pretreated for 1 to 2 hrs followed by carrageenan challenge measured after 6 hrs by ELISA; type: functional, organism-based; how it was run: as §5
Mus musculus [17] = assay: Antiinflammatory activity in carrageenan induced C57BL/6 mouse model of inflammation assessed as reduction in paw edema at 30 mg/kg, ip pretreated for 1 to 2 hrs followed by carrageenan challenge measured after 3 to 6 hrs by plethysmometer; type: functional, organism-based; how it was run: as §4
Mus musculus [18] = assay: Antiinflammatory activity in carrageenan induced C57BL/6 mouse model of inflammation assessed as reduction in IL6 expression in hind paw at 30 mg/kg, ip pretreated for 1 to 2 hrs followed by carrageenan challenge measured after 6 hrs by ELISA; type: functional, organism-based; how it was run: as §5
Mus musculus [19] = assay: Antiinflammatory activity in carrageenan induced C57BL/6 mouse model of inflammation assessed as reduction in MCP1 expression in hind paw at 30 mg/kg, ip pretreated for 1 to 2 hrs followed by carrageenan challenge measured after 6 hrs by ELISA; type: functional, organism-based; how it was run: as §5

IC50 (J774 [2]) | IC50 (J774 [3]) | IC50 (J774 [4]) | Structure (SMILES) | inhibition (J774 [1]) | Activity (J774 [2]) | Activity (J774 [3]) | Activity (J774 [4]) | inhibition (J774 [5]) | further results
103 µM | 99.1 µM | 19.4 µM | COc1ccc(/C=C/c2cc(O)cc(O)c2)cc1O | Dose-dependent effect | Dose-dependent effect | Dose-dependent effect | Dose-dependent effect | – | –
– | – | – | C=CCOc1cc(O)cc(/C=C/c2ccccc2)c1 | – | – | – | – | Active | –
– | – | – | CC(C)(C)Oc1cc(O)cc(/C=C/c2ccccc2)c1 | – | – | – | – | inactive | –
– | – | – | CCCOc1cc(O)cc(/C=C/c2ccccc2)c1 | – | – | – | – | inactive | –
– | – | – | CCOc1cc(O)cc(/C=C/c2ccccc2)c1 | – | – | – | – | Active | –
– | – | – | COc1ccc(/C=C/c2cc(O)cc(O[C@@H]3O[C@H](CO)[C@@H](O)[C@H](O)[C@H]3O)c2)cc1O | – | – | – | – | – | Activity (J774 [6]): inactive; Activity (J774 [7]): inactive; Activity (J774 [8]): inactive; inhibition (J774 [9]): inactive
– | – | – | C[C@@H]1C[C@H]2[C@@H]3CCC4=CC(=O)C=C[C@]4(C)[C@@]3(F)[C@@H](O)C[C@]2(C)[C@@]1(O)C(=O)CO | – | – | – | – | – | Activity (Mus musculus [10]): Active; Activity (Mus musculus [11]): Active; Activity (Mus musculus [12]): Active
– | – | – | OC[C@H]1O[C@@H](Oc2cc(O)cc(/C=C/c3ccc(O)c(O)c3)c2)[C@H](O)[C@@H](O)[C@@H]1O | – | – | – | – | – | Activity (J774 [6]): inactive; Activity (J774 [7]): inactive; Activity (J774 [8]): inactive; inhibition (J774 [9]): inactive
– | – | – | Oc1cc(/C=C/c2ccccc2)cc(OCc2ccccc2)c1 | – | – | – | – | inactive | –
8.9 µM | 5.1 µM | 3.7 µM | O=c1cc(N2CCOCC2)oc2c(-c3ccccc3)cccc12 [LY-294002] | – | – | – | – | – | inhibition (J774 [13]): Active; Activity (Mus musculus [14]): Active; Activity (Mus musculus [15]): Active; Activity (Mus musculus [16]): Active
2.6 µM | 13 µM | 4 µM | Oc1cc(O)cc(/C=C/c2ccc(O)c(O)c2)c1 [PICEATANNOL] | Dose-dependent effect | Dose-dependent effect | Dose-dependent effect | Dose-dependent effect | – | Activity (Mus musculus [17]): Active; Activity (Mus musculus [18]): Active; Activity (Mus musculus [19]): Active
37 µM | 30.2 µM | 23.7 µM | COc1cc(O)cc(/C=C/c2ccccc2)c1 [PINOSYLVIN METHYL ETHER] | Dose-dependent effect | Dose-dependent effect | Dose-dependent effect | Dose-dependent effect | – | –
16.6 µM | 32.1 µM | 38.7 µM | Oc1cc(O)cc(/C=C/c2ccccc2)c1 [PINOSYLVIN] | Dose-dependent effect | Dose-dependent effect | Dose-dependent effect | Dose-dependent effect | – | Activity (Mus musculus [17]): Active; Activity (Mus musculus [18]): Active; Activity (Mus musculus [19]): Active
16.7 µM | 8.7 µM | 10.5 µM | COc1cc(/C=C/c2ccc(O)cc2)cc(OC)c1 [PTEROSTILBENE] | Dose-dependent effect | Dose-dependent effect | Dose-dependent effect | Dose-dependent effect | – | Activity (Mus musculus [17]): Active; Activity (Mus musculus [18]): Active; Activity (Mus musculus [19]): Active
12.2 µM | 6.8 µM | 13.6 µM | Oc1ccc(/C=C/c2cc(O)cc(O)c2)cc1 [RESVERATROL] | Dose-dependent effect | Dose-dependent effect | Dose-dependent effect | Dose-dependent effect | – | –

Reference: ChEMBL document CHEMBL4145567, “Natural Stilbenoids Have Anti-Inflammatory Properties in Vivo and Down-Regulate the Production of Inflammatory Mediators NO, IL6, and MCP1 Possibly in a PI3K/Akt-Dependent Manner” (J Nat Prod, 2018)
